In ChEMBL document CHEMBL2439964, “Identification of a series of 1,3,4-trisubstituted pyrazoles as novel hepatitis C virus entry inhibitors” (Bioorg Med Chem Lett, 2013):

What was measured:
[1] = Selectivity index, ratio of CC50 for human HuH7 cells to EC50 for cell culture derived HCV; design: species or system Huh-7
Outline: (§1)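 Naïve Huh-7 cells in 384-well plates were given serially diluted compound, then infected with cell culture-derived HCV (HCVcc) at MOI 1. Live cells were analysed 72 h post-infection. EC50 came from 10-point dose-response in duplicate with quadruplicate measurements, or 5-point in duplicate for one series. CC50 came from automated per-well cell counts. SI = CC50/EC50.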

[2] = Cytotoxicity against human HuH7 cells; format: cell-based, Huh-7; outline: as §1
[3] = test system: Hepatitis C virus; experiment: Antiviral activity against cell culture derived HCV infected in human HuH7 cells assessed as inhibition of viral replication after 72 hrs; format: functional, organism-based, Hepacivirus hominis; settings: Huh-7, 72 h; outline: as §1

| SMILES | Ratio CC50/EC50 [1] | CC50 [2] [µM] | EC50 [3] [µM] |
| --- | --- | --- | --- |
| CN1CCN(CCNCc2cn(-c3ccc(C(F)(F)F)cc3)nc2-c2ccc(Cl)cc2)CC1 | 8.4 | 3 | 0.36 |
| Cc1ccccc1-c1nn(-c2ccc(F)c(F)c2)cc1CNCCN1CCN(C)CC1 | >7.7 | > 20 | 2.6 |
| Cc1ccccc1-c1nn(-c2cccc(C(F)(F)F)c2)cc1CNCCN1CCN(C)CC1 | 20 | 18 | 0.91 |
| Cc1ccccc1-c1nn(-c2ccc(F)cc2F)cc1CNCCN1CCN(C)CC1 | >7.2 | > 20 | 2.8 |
| CN1CCN(CCNCc2cn(-c3ccc(F)cc3F)nc2C(C)(C)C)CC1 | >1.8 | > 20 | 11 |
| Cc1ccccc1-c1nn(-c2ccc(F)cc2F)cc1CN1CCC(N2CCCCC2)CC1 | >2.7 | > 20 | 7.5 |
| CN1CCN(CCCNCc2cn(-c3ccc(C(F)(F)F)cc3)nc2-c2ccc(OC(F)(F)F)cc2)CC1 | 3.1 | 2.3 | 0.75 |
| Cc1ccccc1CNc1nn(-c2ccc(F)cc2F)cc1CNCCN1CCN(C)CC1 | >4.7 | > 20 | 4.3 |
| CN1CCN(CCCNCc2cn(-c3ccc([N+](=O)[O-])cc3)nc2-c2ccc(OC(F)(F)F)cc2)CC1 | 4.6 | 1.6 | 0.34 |
| Cc1ccccc1-c1nn(-c2ccc(F)cc2F)cc1CNCCCN1CCN(C)CC1 | >9 | > 20 | 2.2 |
| Cc1ccccc1-c1nn(-c2ccc(F)cc2F)cc1CN1CCN(C(C)C)CC1 |  | > 20 | > 20 |
| CN1CCN(CCNCc2cn(-c3ccc([N+](=O)[O-])cc3)nc2-c2ccc(OC(F)(F)F)cc2)CC1 | 11 | 4.4 | 0.4 |
| Cc1ccccc1-c1nn(-c2cc(F)ccc2F)cc1CNCCN1CCN(C)CC1 | >8 | > 20 | 2.5 |
| CN1CCN(CCNCc2cn(-c3ccc(F)cc3F)nc2-c2cccc(Cl)c2)CC1 | 26 | 15 | 0.58 |
| CN1CCN(CCNCc2cn(-c3ccc(F)cc3F)nc2-c2ccccc2Cl)CC1 | >6.1 | > 20 | 3.3 |
| CCCN1CCC(CNCc2cn(-c3ccc(C(F)(F)F)cc3)nc2-c2ccc(OC(F)(F)F)cc2)CC1 | 5.3 | 2.2 | 0.41 |
| CN1CCN(CCNCc2cn(-c3ccc(F)cc3F)nc2C2CCCCC2)CC1 | >17 | > 20 | 1.2 |
| CCCN1CCC(CNCc2cn(-c3ccc(F)cc3F)nc2-c2ccccc2C)CC1 | >8.8 | > 20 | 2.3 |
| CN1CCN(CCCNCc2cn(-c3ccc([N+](=O)[O-])cc3)nc2-c2ccc(C(F)(F)F)cc2)CC1 | 41 | 4.9 | 0.12 |
| COc1ccc(-c2nn(-c3ccc(F)cc3F)cc2CNCCN2CCN(C)CC2)cc1 | >9.5 | > 20 | 2.1 |
| Cc1ccccc1-c1nn(Cc2ccccc2)cc1CNCCN1CCN(C)CC1 | >2.3 | > 20 | 7.5 |
| Cc1ccccc1-c1nn(-c2ccc(Br)cc2)cc1CNCCN1CCN(C)CC1 | 8 | 9.6 | 1.2 |
| Cc1ccccc1-c1nn(-c2ccc(C(F)(F)F)cc2)cc1CNCCN1CCN(C)CC1 | 24 | 11 | 0.46 |
| Cc1ccccc1-c1nn(Cc2ccc(F)cc2)cc1CNCCN1CCN(C)CC1 | >2 | > 20 | 10 |
| Cc1ccccc1-c1nn(-c2ccc(OC(F)(F)F)cc2)cc1CNCCN1CCN(C)CC1 | 19 | 17 | 0.9 |
| COC(=O)c1ccc(-c2nn(-c3ccc(F)cc3F)cc2CNCCN2CCN(C)CC2)cc1 | >5.3 | > 20 | 3.8 |
| Cc1ccccc1-c1nn(-c2ccc(Cl)cc2)cc1CNCCN1CCN(C)CC1 | 26 | 17 | 0.65 |

| SMILES | Ratio CC50/EC50 [1] | CC50 [2] [µM] | EC50 [3] [µM] |
| --- | --- | --- | --- |
| Cc1c(CNCCN2CCN(C)CC2)c(-c2ccccc2)nn1-c1ccc(F)cc1 |  | > 20 | 8.5 |
| CN1CCN(CCNC(=O)c2cn(-c3ccc(F)cc3F)nc2-c2ccccc2Cl)CC1 |  | > 20 | > 20 |
| Cc1ccccc1-c1nn(-c2ccc(F)cc2F)cc1CNC1CCN(S(C)(=O)=O)CC1 |  | > 20 | > 20 |
| Cc1ccccc1-c1nn(-c2cccc(Cl)c2)cc1CNCCN1CCN(C)CC1 | 16 | 16 | 1 |
| CCOC(=O)Cn1cc(CNCCN2CCN(C)CC2)c(-c2ccccc2C)n1 |  | > 20 | > 20 |
| Cc1ccccc1-c1nn(-c2ccc([N+](=O)[O-])cc2)cc1CNCCN1CCN(C)CC1 | >41 | > 20 | 0.49 |
| CCN(CC)CCCNCc1cn(-c2ccc(F)cc2F)nc1-c1ccccc1C | >4.6 | > 20 | 4.3 |
| Cc1ccccc1-c1nn(-c2ccc(F)cc2F)cc1CNCCCCO |  | > 20 | > 20 |
| CN1CCN(CCCNCc2cn(-c3ccc(C(F)(F)F)cc3)nc2-c2ccc(Cl)cc2)CC1 | 6.9 | 2.5 | 0.36 |
| CN1CCN(CCNCc2cn(-c3ccc([N+](=O)[O-])cc3)nc2-c2ccc(C(F)(F)F)cc2)CC1 | 29 | 3.2 | 0.11 |
| CN1CCN(CCNCc2cn(-c3ccc([N+](=O)[O-])cc3)nc2-c2ccc(Cl)cc2)CC1 | 17 | 5 | 0.29 |
| CCCCCNCc1cn(-c2ccc(F)cc2F)nc1-c1ccccc1C | 1 | 17 | 18 |
| Cc1ccccc1-c1nn(-c2ccc(F)cc2F)cc1CN1CCN(c2ccccc2)CC1 |  | > 20 | > 20 |
| COCCN1CCC(CNCc2cn(-c3ccc(F)cc3F)nc2-c2ccccc2C)CC1 | >6.7 | > 20 | 3 |
| Cc1ccccc1-c1nn(C(C)C)cc1CNCCN1CCN(C)CC1 |  | > 20 | > 20 |
| Cc1ccccc1-c1nn(-c2ccc(F)cc2F)cc1CNCc1ccncc1 |  | > 20 | > 20 |
| CN1CCN(CCCNCc2cn(-c3ccc(C(F)(F)F)cc3)nc2-c2ccc(C(F)(F)F)cc2)CC1 | 5.3 | 2 | 0.38 |
| CCCN1CCC(CNCc2cn(-c3ccc([N+](=O)[O-])cc3)nc2-c2ccc(C(F)(F)F)cc2)CC1 | 15 | 2.3 | 0.15 |
| Cc1ccc(-c2nn(-c3ccc(F)cc3F)cc2CNCCN2CCN(C)CC2)cc1 | >25 | > 20 | 0.81 |
| Cc1ccccc1-c1nn(-c2ccc(F)cc2F)cc1CNCCN(C)C |  | > 20 | > 20 |
| CN1CCN(CCNCc2cn(-c3ccc(F)cc3F)nc2-c2ccccc2)CC1 | >13 | > 20 | 1.6 |
| Cc1ccccc1-c1nn(-c2ccc(F)cc2F)cc1CNCCN1CCCCC1 | >1 | > 20 | 20 |
| CN1CCN(CCNCc2cn(-c3ccc(F)cc3F)nc2-c2ccc(S(=O)(=O)N(C)C)cc2)CC1 | >11 | > 20 | 1.8 |
| CN1CCN(CCNCc2cn(-c3ccc(C(F)(F)F)cc3)nc2-c2ccc(C(F)(F)F)cc2)CC1 | 3.1 | 1.5 | 0.49 |
| Cc1ccccc1-c1nn(-c2ccc(F)cc2F)cc1CNCCN1CCOCC1 |  | > 20 | > 20 |
| CN1CCN(CCNCc2cc(-c3ccccc3)nn2-c2ccc(F)cc2)CC1 |  | > 20 | 13 |
